Compound activity (PubChem)
Sampled rows, rich in hits. Any-hit rate of the full collection: about 3.8%.
KCNQ1 act: human KCNQ1 channel potentiation or activation; P51787; CHO-K1 KCNQ1, thallium flux FluxOR fluorescence; hits give high values; B-score at 10 µM; actives 0.35% (n = 310,000); AID 2648;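 active = fluorescence ratio B-score, a plate-corrected score, at least three library SD, with initial intensity B-score within 5 SD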
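System: Stable KCNQ1 CHO-K1 line | Incubation: 90 min dye loading and 20 min compound exposure, both at room temperature | Measure: Ratio B score | Medium: Assay buffer for compound exposure, DMSO matched across wells | Compound dosing: Single-concentration screen | Probe or stimulus: K+/Tl+ depolarizing stimulus | Measured by: Kinetic FluxOR fluorescence, 10 s baseline plus 110 s post-stimulus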
KCNQ1 inh: blocks the human KCNQ1 potassium channel. AID 2642. B-score at 10 µM. actives 1.3% (n = 310,000). CHO-K1 KCNQ1, FluxOR thallium flux fluorescence; hits give high values. P51787;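 active = compounds whose thallium flux B-score, printed positive for inhibition, exceeds three library SD while starting fluorescence stays within three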;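 also: channel opened by potassium depolarization with thallium stimulus after 20 min compound exposure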
Kir21 block: blocks the mouse Kir2.1 inward-rectifier potassium channel; P35561; actives 0.85% (n = 310,000); AID 1672; B-score at 10 µM; HEK293-Kir2.1, FluxOR thallium flux fluorescence; hits give low values;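 active = fluorescence ratio B-score at or below minus 3 SD of library scores, with starting-brightness B-score within 2 SD, cut at about -4.2 in these data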;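 also: channel flux triggered by added potassium and thallium sulfate stimulus; B-score of peak minus minimum fluorescence over baseline after thallium stimulus; more negative B-score means stronger Kir2.1 block with less thallium influx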
KCNK3 inh: human KCNK3 channel inhibition, primary screen. CHO-KCNK3 thallium flux, FluxOR fluorescence; hits give low values. B-score at 10 µM. actives 0.84% (n = 340,000). AID 602410. O14649;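 active = B-score under library mean minus 4 SD, starting fluorescence ratio at most library mean plus 5 SD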;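 also: more negative B-score means stronger inhibition of thallium flux through KCNK3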
hERG protect: hERG (human) protection from proarrhythmic block; Q12809; CHO-hERG, FluxOR thallium flux, dofetilide IC70 present; activation (rescue from dofetilide block), less the hit threshold, % at 10 µM; actives 0.51% (n = 310,000);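 active = activation above the mean of controls blocked by dofetilide plus 5 SD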;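 also: thallium influx through hERG after potassium depolarization seen as dye fluorescence rise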
Target sequence (Q12809 whole entry, looked up): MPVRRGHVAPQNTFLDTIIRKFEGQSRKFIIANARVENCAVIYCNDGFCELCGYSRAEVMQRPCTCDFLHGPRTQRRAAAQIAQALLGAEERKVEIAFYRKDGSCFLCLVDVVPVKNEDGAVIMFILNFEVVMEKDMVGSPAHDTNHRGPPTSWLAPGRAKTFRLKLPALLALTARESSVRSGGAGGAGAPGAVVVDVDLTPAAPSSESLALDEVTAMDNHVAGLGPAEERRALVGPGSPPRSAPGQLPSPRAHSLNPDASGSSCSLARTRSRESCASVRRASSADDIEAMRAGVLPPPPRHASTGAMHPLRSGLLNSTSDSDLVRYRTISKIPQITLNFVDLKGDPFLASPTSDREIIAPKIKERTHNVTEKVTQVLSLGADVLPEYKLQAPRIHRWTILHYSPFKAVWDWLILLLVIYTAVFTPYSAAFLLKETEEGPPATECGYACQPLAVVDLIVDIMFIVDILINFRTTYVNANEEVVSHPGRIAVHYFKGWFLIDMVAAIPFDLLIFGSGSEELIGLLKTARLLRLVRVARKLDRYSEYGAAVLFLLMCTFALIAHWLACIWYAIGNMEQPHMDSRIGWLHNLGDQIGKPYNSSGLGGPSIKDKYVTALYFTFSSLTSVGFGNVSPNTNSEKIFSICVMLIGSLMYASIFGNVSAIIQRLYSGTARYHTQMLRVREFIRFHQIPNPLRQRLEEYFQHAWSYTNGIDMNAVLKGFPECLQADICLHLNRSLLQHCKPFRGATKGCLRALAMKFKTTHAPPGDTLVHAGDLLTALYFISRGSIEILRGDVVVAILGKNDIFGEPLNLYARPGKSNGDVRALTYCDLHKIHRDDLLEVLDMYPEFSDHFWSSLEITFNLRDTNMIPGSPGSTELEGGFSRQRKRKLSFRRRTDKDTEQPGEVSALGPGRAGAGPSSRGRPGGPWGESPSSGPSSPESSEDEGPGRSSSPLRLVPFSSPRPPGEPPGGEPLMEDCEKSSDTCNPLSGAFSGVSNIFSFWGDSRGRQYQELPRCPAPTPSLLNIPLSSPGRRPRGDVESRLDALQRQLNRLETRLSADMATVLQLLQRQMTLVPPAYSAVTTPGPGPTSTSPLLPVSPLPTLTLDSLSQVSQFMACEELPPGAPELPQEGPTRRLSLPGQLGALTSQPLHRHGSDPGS
KCNK9 inh-1: inhibitors of human KCNK9 two-pore domain potassium channel. Q9NPC2. HEK293 KCNK9, FluxOR thallium flux fluorescence; hits give low values. B-score at 10 µM. actives 1.2% (n = 310,000). AID 488922;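 active = ratio B-score over 3 SD below the library mean, with starting fluorescence within 5 SD of its mean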;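 also: negative B-score means less thallium flux so channel inhibition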
hERG inh: counter-screen for Kir2.1 inhibitors: effect on human hERG | actives 20% (n = 320) | shares compounds with Kir21 block | inhibition, % at 10 µM | hERG-expressing cells, thallium flux;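 also: host cells are CHO cells stably expressing hERG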
KCNK9 inh-2: tests whether Kir2.1 inhibitors also affect human KCNK9; actives 5% (n = 320); shares compounds with Kir21 block; KCNK9-expressing cells, ion flux inhibition; inhibition, % at 10 µM
Kir21 ephys inh: mouse Kir2.1 inward rectifier channel inhibition | actives 71% (n = 320) | shares compounds with Kir21 block | inhibition, % at 25 µM | Kir2.1 cells, automated patch-clamp current inhibition
Hits are given with their value; n = inactive; x = no result shown. Unless noted, no rule for the calls is given here.

SMILES | KCNQ1 act | KCNQ1 inh | Kir21 block | KCNK3 inh | hERG protect | KCNK9 inh-1 | hERG inh | KCNK9 inh-2 | Kir21 ephys inh
COc1cc2c(cc1CNC[C@H]1O[C@@H](n3cnc4c(N)ncnc43)[C@H](O)[C@@H]1O)OCO2 | x | x | x | n | x | x | x | x | x
CC(C)Oc1ccccc1NC(=O)CSc1nc2ccccc2c(=O)n1C | n | n | -8.86 | n | n | n | n | n | 9.9%
COc1cc(OC)cc(C(=O)N2CCN(c3ccc(N4CCOCC4)nn3)CC2)c1 | n | n | n | n | n | n | x | x | x
Cc1ccc(OCC(O)CNCc2ccc(F)cc2)cc1 (centres undefined) | n | n | -8.8 | n | n | n | n | n | 77%
Cc1ccc(C2(C)NC(=O)N(CC(=O)Nc3c(C)n(C)n(-c4ccccc4)c3=O)C2=O)cc1 (centres undefined) | n | n | n | n | n | n | x | x | x
OCc1cc(C(O)CNCCCCCCOCCCCc2ccccc2)ccc1O (centres undefined) | n | n | -5.3 | n | n | n | n | n | 23%
O=CN(c1ccccc1)c1ccc2ccccc2c1 | n | n | n | n | n | n | x | x | x
O=C(COC(=O)c1ccc(Br)o1)Nc1ccc(N2CCOCC2)cc1 | x | x | x | n | x | x | x | x | x
O=C(c1coc2ccc(O)c(CN3CCOCC3)c12)C1CC1 | n | n | n | n | n | n | x | x | x
COc1ccc(Nc2nc(N3CCCC3)c3ccccc3n2)cc1 | n | n | -11 | n | n | n | n | n | 46%
COc1ccc(CNCc2cccc(Oc3ccccc3)c2)cc1 | n | n | -14 | n | n | n | n | n | 85%
C=CCNCCCCOc1c(Cl)cc(C)cc1Br | n | n | -9.35 | n | n | n | n | n | 47.9%
COc1ccc(N)c2c1C(=O)c1ccccc1C2=O | n | n | n | n | n | n | x | x | x
Cc1ccc(NC(=O)COc2ccccc2CNC(C)(C)CC(C)(C)C)cc1 | n | 8 | -6.32 | n | n | n | 50.0% | 37.0% | n
CCOC(=O)C1CCN(Cc2c(O)ccc3ccccc23)CC1 | n | n | -7.6 | n | n | n | n | n | 4.0%
COc1ccc(C(CCNC(C)c2ccccc2)C(C)C)cc1 (centres undefined) | n | n | -11 | n | n | n | n | n | 2.7%
CCCOc1ccc(C2CC(=O)Nc3cc(OC)c(OC)cc32)cc1 (centres undefined) | n | n | n | n | n | n | x | x | x
CCCNc1ncnc2c1cnn2C1CCCCO1 (centres undefined) | x | x | x | n | x | x | x | x | x
CN(Cc1nc(Cc2ccccc2F)no1)Cc1cccc2ncccc12 | n | n | n | n | n | n | x | x | x
COc1ccccc1-c1nnc(SCC(=O)NCc2cccs2)n1N | n | n | n | n | n | n | x | x | x
O=C(NNC(=O)c1cc(-c2ccccc2)nc2ccccc12)c1csc(N2CCOCC2)n1 | n | n | n | n | n | n | x | x | x
Cc1ccc(/C(=N/Nc2nc3ccccc3s2)C2=C(O)c3ccccc3C2=O)cc1 | n | 10 | n | n | n | n | n | n | n
CC(=O)N(C)c1cccc(-c2ccc3nnc(C)n3n2)c1 | n | n | n | n | n | n | x | x | x
CCN(c1ccccc1)S(=O)(=O)c1ccc(F)cc1 | n | n | -6.17 | n | n | n | n | n | 37.1%
Cc1ccc(C(=O)OC(C(=O)O)C(OC(=O)c2ccc(C)cc2)C(=O)O)cc1 (centres undefined) | x | x | x | n | x | x | x | x | x
COc1cccc(C(C)NC(=S)NCc2ccc(F)cc2)c1 (centres undefined) | n | n | -6.8 | n | n | n | n | 31% | 43%
COc1ccc(CN2CCC(C(=O)c3ccc(F)cc3)CC2)cc1 | n | n | -8 | n | n | n | 58% | n | 63%
O=C(CSc1nnc(SCc2ccccc2)s1)N/N=C/C=C\c1ccco1 | n | n | n | n | n | n | x | x | x
CCOC(=O)N1CCC(N2C(=O)c3ccccc3C2Nc2c(C)cccc2C)CC1 (centres undefined) | n | n | n | n | n | n | x | x | x
